Assay results: ChEMBL document CHEMBL2440017, “Discovery of a potent, selective, and orally bioavailable histamine H3 receptor antagonist SAR110068 for the treatment of sleep-wake disorders” (Bioorg Med Chem Lett, 2013)
In brackets after ≈: the same amount, converted by molar mass. Activity calls are given as the source filed them. The calls are words filed in the database; no cut-off is given here.

Tests used:
[1] = Volume of distribution in Sprague-Dawley rat plasma at 2 mg/kg, iv; assay type: ADME, organism-based; set-up: dose 2 mg/kg, route intravenous
Procedure, shortened: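 Male Sprague–Dawley rats received 2 mg/kg i.v. (0.5 mg/mL in saline) or 10 mg/kg p.o. (1.0 mg/mL in 0.5% MC/0.2% Tween80). Plasma and brain AUC0-inf were measured, and the B/P ratio was calculated from i.v. AUC0-inf.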

[2] = Plasma concentration in cynomolgus monkey at 30 mg/kg, iv after 15 mins; assay type: ADME, organism-based, Macaca fascicularis; set-up: dose 30 mg/kg, route intravenous
[3] = Metabolic stability in mouse microsomes; assay type: ADME, Microsome
Procedure, shortened: (§1)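 Percentage biotransformation measured in vitro in liver microsomes of each species.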

[4] = system: Plasma; assay: Clearance in Sprague-Dawley rat plasma at 2 mg/kg, iv; assay type: ADME, organism-based; set-up: dose 2 mg/kg, route intravenous; details: in vivo
Procedure, shortened: (§2)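 Male OF1 mice or male Sprague-Dawley rats, single 2 mg/kg i.v. dose. Mouse vehicle 50% 1-methyl-2-pyrrolidinone in saline at 1.0 mg/mL; rat vehicle saline at 0.5 mg/mL. Plasma and brain levels followed over time; AUC0-inf, t1/2 and clearance derived from exposure. Brain/plasma ratio uses i.v. AUC0-inf.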

[5] = Drug degradation in water after 48 hrs at room temperature; assay type: physicochemical; details: read-out: Drug degradation
Procedure, shortened: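 Compound kept 48 h at room temperature in water, aqueous solutions of pH 1.0–7.4, DMSO, or GI-tract simulation medium. Percent degradation measured.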

[6] = Distribution coefficient, log D of the compound at pH 7.4; assay type: physicochemical; details: octanol/water
[7] = Volume of distribution in OF1 mouse plasma at 2 mg/kg, iv; assay type: ADME, organism-based; set-up: dose 2 mg/kg, route intravenous
Procedure, shortened: (§3)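 Male OF1 mice received 2 mg/kg i.v. (1.0 mg/mL in 50% 1-methyl-2-pyrrolidinone/saline) or 10 mg/kg p.o. (1.0 mg/mL in 5% DMSO/0.5% MC/0.2% Tween80). Plasma and brain AUC0-inf were measured, and the B/P ratio was calculated from i.v. AUC0-inf.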

[8] = system: Salmonella typhimurium; assay: Genotoxicity in Salmonella typhimurium at 3 to 1000 ug/ml by Ames 2 test in presence of human liver microsomes; assay type: toxicity, organism-based; details: salmonella enterica subsp. enterica serovar typhimurium
Procedure, shortened: (§4)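 Ames II and micronucleus tests, Ames over 3–1000 µg/mL and MNT over 5–950 µg/mL. Each run with and without metabolic activation by human liver microsome preparations.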

[9] = target: Voltage-gated inwardly rectifying potassium channel KCNH2 (Homo sapiens, UniProt Q12809); assay: Inhibition of human ERG expressed in CHO cells by patch-clamp technique; assay type: cell-based
Voltage-gated inwardly rectifying potassium channel KCNH2, sequence (Q12809 whole entry): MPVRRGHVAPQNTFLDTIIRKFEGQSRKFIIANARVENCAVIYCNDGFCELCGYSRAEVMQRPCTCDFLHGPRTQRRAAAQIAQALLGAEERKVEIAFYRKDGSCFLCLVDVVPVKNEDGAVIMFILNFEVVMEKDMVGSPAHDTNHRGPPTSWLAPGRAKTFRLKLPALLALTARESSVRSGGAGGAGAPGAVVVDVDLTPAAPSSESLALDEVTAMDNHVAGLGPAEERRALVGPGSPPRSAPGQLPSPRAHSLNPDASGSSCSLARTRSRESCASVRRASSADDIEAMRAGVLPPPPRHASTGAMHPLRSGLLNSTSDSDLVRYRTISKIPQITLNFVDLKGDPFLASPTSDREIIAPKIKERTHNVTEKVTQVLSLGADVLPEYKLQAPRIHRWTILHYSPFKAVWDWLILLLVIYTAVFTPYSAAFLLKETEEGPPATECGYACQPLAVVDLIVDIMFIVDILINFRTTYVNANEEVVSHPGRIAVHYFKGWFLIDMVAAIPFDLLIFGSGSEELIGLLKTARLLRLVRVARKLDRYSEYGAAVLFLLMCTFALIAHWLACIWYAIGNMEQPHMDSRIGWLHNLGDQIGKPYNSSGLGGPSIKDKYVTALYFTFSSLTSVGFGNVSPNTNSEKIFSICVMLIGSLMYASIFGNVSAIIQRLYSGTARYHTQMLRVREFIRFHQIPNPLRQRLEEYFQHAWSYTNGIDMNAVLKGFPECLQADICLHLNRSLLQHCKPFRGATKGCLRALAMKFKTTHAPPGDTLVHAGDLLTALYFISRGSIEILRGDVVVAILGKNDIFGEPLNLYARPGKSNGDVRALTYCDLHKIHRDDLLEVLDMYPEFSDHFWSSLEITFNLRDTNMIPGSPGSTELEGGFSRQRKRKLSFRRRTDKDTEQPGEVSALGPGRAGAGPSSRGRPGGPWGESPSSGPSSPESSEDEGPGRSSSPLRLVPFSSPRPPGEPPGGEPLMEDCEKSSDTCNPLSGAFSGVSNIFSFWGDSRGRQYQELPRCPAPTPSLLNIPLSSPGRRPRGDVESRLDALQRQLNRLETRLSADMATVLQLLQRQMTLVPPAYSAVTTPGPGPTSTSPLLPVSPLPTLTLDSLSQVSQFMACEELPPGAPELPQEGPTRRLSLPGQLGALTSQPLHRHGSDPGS
Procedure, shortened: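 hERG current recorded by whole-cell patch clamp in CHO cells stably transfected with the human ERG gene.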

[10] = Metabolic stability in guinea pig plasma; assay type: ADME, cell-free, Cavia porcellus
Procedure, shortened: (§5)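 Compound stability measured in plasma of each species in vitro.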

[11] = Elimination half life in OF1 mouse brain at 2 mg/kg, iv; assay type: ADME, organism-based; set-up: dose 2 mg/kg, route intravenous; details: read-out: beta t1/2 (converted); procedure, shortened: as §2
[12] = system: Rattus norvegicus; assay: Awakening activity in rat assessed as increased wakefulness at 3 to 10 mg/kg, po after 4 hrs; assay type: functional, organism-based
Procedure, shortened: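 Rats given compound orally at 3 or 10 mg/kg, or reference drugs i.p. or p.o. at 10 mg/kg. EEG recorded during the light phase and scored as wakefulness, slow wave sleep and REM sleep. Time-course analysis of the effects.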

[13] = Elimination half life in Sprague-Dawley rat brain at 2 mg/kg, iv; assay type: ADME, organism-based; set-up: dose 2 mg/kg, route intravenous; details: read-out: beta t1/2 (converted); procedure, shortened: as §2
[14] = system: Plasma; assay: Metabolic stability in monkey plasma; assay type: ADME, cell-free, Macaca mulatta; details: rhesus monkey; procedure, shortened: as §5
[15] = Solubility of the compound in gastrointestinal tract simulation medium; assay type: physicochemical
[16] = target: Cytochrome P450 2D6 (Homo sapiens, UniProt P10635); assay: Inhibition of CYP2D6 (unknown origin); assay type: ADME
Cytochrome P450 2D6, sequence (P10635 whole entry): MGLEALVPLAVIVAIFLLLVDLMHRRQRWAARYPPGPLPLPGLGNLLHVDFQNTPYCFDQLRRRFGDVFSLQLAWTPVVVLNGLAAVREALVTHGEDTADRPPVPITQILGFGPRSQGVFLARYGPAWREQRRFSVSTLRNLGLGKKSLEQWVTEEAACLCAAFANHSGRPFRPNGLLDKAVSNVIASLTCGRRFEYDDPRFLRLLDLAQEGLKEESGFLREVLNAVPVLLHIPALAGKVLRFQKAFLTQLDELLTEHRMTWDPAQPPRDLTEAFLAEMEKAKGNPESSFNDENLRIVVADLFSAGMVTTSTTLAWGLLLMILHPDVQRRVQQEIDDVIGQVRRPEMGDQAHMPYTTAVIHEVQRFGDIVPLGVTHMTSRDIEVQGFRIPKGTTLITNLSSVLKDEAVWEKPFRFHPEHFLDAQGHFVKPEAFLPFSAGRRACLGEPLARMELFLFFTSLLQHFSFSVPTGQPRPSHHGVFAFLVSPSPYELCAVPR

[17] = AUC in Sprague-Dawley rat brain at 10 mg/kg, po; assay type: ADME, organism-based; set-up: dose 10 mg/kg, route oral
Procedure, shortened: (§6)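 Oral gavage at 10 mg/kg to male OF1 mice (vehicle 5% DMSO/0.5% MC/0.2% Tween80, 1.0 mg/mL) or male Sprague-Dawley rats (vehicle 0.5% MC/0.2% Tween80, 1.0 mg/mL). Plasma and brain exposure and half-life determined.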

[18] = Genotoxicity in micronucleus (unknown origin) at 5 to 950 ug/ml in presence of human liver microsomes; assay type: toxicity, Microsome; procedure, shortened: as §4
[19] = Activation of p-glycoprotein (unknown origin); details: human
[20] = system: Hepatocyte; assay: Clearance in human hepatocytes; assay type: ADME, cell-based
Procedure, shortened: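 Human hepatocytes in vitro, n = 4 preparations. Metabolic clearance expressed per 10^6 hepatocytes per hour. Also tested at a lower 0.5 concentration to check for concentration dependence.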

[21] = AUC (0 to infinity) in Sprague-Dawley rat plasma at 2 mg/kg, iv; assay type: ADME, organism-based; set-up: time infinity, dose 2 mg/kg, route intravenous; procedure, shortened: as §2
[22] = system: Plasma; assay: Metabolic stability in rabbit plasma; assay type: ADME, cell-free, Oryctolagus cuniculus; procedure, shortened: as §5
[23] = system: Cynomolgus monkey; assay: Cardiotoxicity in cynomolgus monkey assessed as PR, QRS, QTc interval at 10 mg/kg, iv; assay type: toxicity, organism-based, Macaca fascicularis; set-up: dose 10 mg/kg, route intravenous; details: in vivo
Procedure, shortened: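 Anaesthetized cynomolgus monkeys dosed 10 mg/kg i.v. Arterial blood pressure, heart rate and ECG (PR, QRS, QTc intervals) monitored. Plasma drug sampled at 5, 15 and 30 min post-dose.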

[24] = Metabolic stability in rabbit microsomes; assay type: ADME, Oryctolagus cuniculus, Microsome; procedure, shortened: as §1
[25] = Plasma concentration in cynomolgus monkey at 10 mg/kg, iv after 15 mins; assay type: ADME, organism-based, Macaca fascicularis; set-up: dose 10 mg/kg, route intravenous
Procedure, shortened: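 Anaesthetized cynomolgus monkeys were dosed 10 mg/kg i.v. Plasma drug concentrations were measured at 5, 15 and 30 min post-dose, alongside arterial pressure, heart rate and ECG intervals.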

[26] = Oral bioavailability in OF1 mouse plasma at 10 mg/kg; assay type: ADME, organism-based; procedure, shortened: as §3
[27] = AUC (0 to infinity) in Sprague-Dawley rat plasma at 10 mg/kg, po; assay type: ADME, organism-based; set-up: time infinity, dose 10 mg/kg, route oral; procedure, shortened: as §6
[28] = system: Mus musculus; assay: Toxicity in mouse assessed as behavioral side effect at 30 mg/kg, po; assay type: organism-based; set-up: dose 30 mg/kg, route oral; details: in vivo
Procedure, shortened: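 Group acute oral behavioral safety study in mice at 30 mg/kg p.o., scored for behavioral side effects.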

[29] = target: Histamine H3 receptor (Homo sapiens, UniProt Q9Y5N1); assay: Displacement of [3H]N-alpha-methylhistamine from human histamine H3 receptor expressed in CHO cells; assay type: cell-based
Histamine H3 receptor, sequence (Q9Y5N1 whole entry): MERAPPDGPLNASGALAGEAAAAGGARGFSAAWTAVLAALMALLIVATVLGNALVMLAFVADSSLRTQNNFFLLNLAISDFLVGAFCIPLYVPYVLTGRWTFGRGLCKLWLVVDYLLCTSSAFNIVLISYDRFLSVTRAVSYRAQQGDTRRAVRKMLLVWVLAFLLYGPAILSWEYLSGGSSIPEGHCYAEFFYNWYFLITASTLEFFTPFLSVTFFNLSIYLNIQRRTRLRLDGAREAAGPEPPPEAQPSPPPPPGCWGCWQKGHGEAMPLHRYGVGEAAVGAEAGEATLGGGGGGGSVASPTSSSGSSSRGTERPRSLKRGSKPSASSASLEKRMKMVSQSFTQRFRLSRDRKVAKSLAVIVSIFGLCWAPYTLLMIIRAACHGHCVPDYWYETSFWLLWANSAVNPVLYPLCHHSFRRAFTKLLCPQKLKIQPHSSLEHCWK

[30] = Elimination half life in OF1 mouse brain at 10 mg/kg, po; assay type: ADME, organism-based; set-up: dose 10 mg/kg, route oral; details: read-out: beta t1/2 (converted); procedure, shortened: as §6
[31] = Lipophilicity, log P of the compound; assay type: physicochemical; details: octanol/water
Procedure, shortened: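 clogP calculated with ACD/Labs methods.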

[32] = Solubility of the compound in water; assay type: physicochemical
[33] = system: Salmonella typhimurium; assay: Genotoxicity in Salmonella typhimurium at 3 to 1000 ug/ml by Ames 2 test; assay type: toxicity, organism-based; details: salmonella enterica subsp. enterica serovar typhimurium; procedure, shortened: as §4
[34] = system: Mus musculus; assay: Autonomic toxicity in mouse at 10 to 30 mg/kg, po; assay type: organism-based; set-up: dose 10-30 mg/kg, route oral; details: in vivo
Procedure, shortened: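 Acute oral behavioural safety evaluation in grouped mice at 0, 10 and 30 mg/kg p.o. Animals scored for behavioural, neurologic and autonomic signs.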

[35] = system: Plasma; assay: Clearance in OF1 mouse plasma at 2 mg/kg, iv; assay type: ADME, organism-based; set-up: dose 2 mg/kg, route intravenous; details: in vivo; procedure, shortened: as §2
[36] = target: Sigma non-opioid intracellular receptor 1 (Homo sapiens) (UniProt Q99720); assay: Inhibition of sigma 1 receptor (unknown origin) at 10 uM
Sigma non-opioid intracellular receptor 1 (Homo sapiens), sequence (Q99720 whole entry): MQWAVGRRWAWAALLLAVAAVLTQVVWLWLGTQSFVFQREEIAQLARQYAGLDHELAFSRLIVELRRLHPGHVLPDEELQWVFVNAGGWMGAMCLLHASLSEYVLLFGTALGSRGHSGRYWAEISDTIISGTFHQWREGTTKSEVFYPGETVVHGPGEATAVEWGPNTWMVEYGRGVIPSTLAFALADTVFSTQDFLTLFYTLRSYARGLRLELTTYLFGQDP
Procedure, shortened: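 CEREP selectivity panel: percent inhibition of control specific binding at 10 µM.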

[37] = AUC (0 to infinity) in OF1 mouse brain at 2 mg/kg, iv; assay type: ADME, organism-based; set-up: time infinity, dose 2 mg/kg, route intravenous; procedure, shortened: as §2
[38] = system: Mus musculus; assay: Neurologic toxicity in mouse at 10 to 30 mg/kg, po; assay type: organism-based; set-up: dose 10-30 mg/kg, route oral; details: in vivo
Procedure, shortened: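 Acute oral behavioral safety evaluation in mice. Oral doses were 0, 10 and 30 mg/kg. Behavioral, neurologic and autonomic signs were scored.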

[39] = Elimination half life in Sprague-Dawley rat plasma at 2 mg/kg, iv; assay type: ADME, organism-based; set-up: dose 2 mg/kg, route intravenous; details: read-out: beta t1/2 (converted); procedure, shortened: as §2

Cc1cc(N2CC[C@H](N3CCC[C@@H]3C)C2)ccc1NC(=O)C1CCOCC1
Vd [1]: 3.1 L/kg
concentration at 0.25 h [2]: 11 µM
Stability [3]: Stable
clearance [4]: 16.7 mL/min/kg
degraded at 48 h [5]: < 2%
logD [6]: 0.15
Vd [7]: 3.5 L/kg
Activity [8]: Non-toxic
IC50 [9]: 18.9 µM
Stability [10]: Stable
half-life [11]: 0.83 h
Activity [12]: Active
half-life [13]: 3.6 h
Stability [14]: Stable
solubility [15]: > 2500 µg/mL
inhibition (INH) [16]: Active
AUC [17]: 4200 ng·h/mL
Activity [18]: Non-toxic
Activity [19]: Not Active
CLH [20]: 0.031 mL/h
AUC(0-inf) [21]: 2100 ng·h/mL
Stability [22]: Stable
Activity [23]: Non-toxic
Stability [24]: Stable
concentration at 0.25 h [25]: 14 µM
bioavailability [26]: 58%
AUC(0-inf) [27]: 8400 ng·h/mL
Activity [28]: Non-toxic
Ki [29]: 0.001 µM
half-life [30]: 1.9 h
logP [31]: 1.31
solubility [32]: 1100 µg/mL (≈ 2960 µM)
Activity [33]: Non-toxic
Activity [34]: Non-toxic
clearance [35]: 30 mL/min/kg
inhibition [36]: 53%
AUC(0-inf) [37]: 380 ng·h/mL
Activity [38]: Non-toxic
half-life [39]: 4.3 h
